Sampled rows, rich in hits. Any-hit rate of the full collection: about 1.2%.
IDE act: IDE (human) activation, cell-based | HEK cells, FAbeta-B cleavage, fluorescence polarization; 0% vehicle, 100% cell-free pure enzyme wells | P14735 | AID 493087 | hit rate 0.073% among 340,000 | activation, % at 5.96 µM;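 active = activation above the mean of all tested compounds plus 3 SD, set per screening campaign, cut at about 17% in these data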
ARFGAP1 inhibitor: inhibits rat ARF GTPase activating protein 1; hit rate 0.26% among 360,000; inhibition, % at 16.5 µM; Arfgap1-stimulated ARF1 GTP hydrolysis, GDP FP detection;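 active = inhibition above a per-plate limit, mean inhibition of low control wells plus 3 SD, cut at about 25% in these data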;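 note: 0% = DMSO wells with enzyme and 100% = wells lacking Arfgap1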
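system = rat Arfgap1 catalytic domain, aa 1-136 | technique = FP, GDP Alexa 633 tracer displaced from anti-GDP antibody, 620/688 nm | compound = one concentration, 16.5 µM, DMSO 1.26% | medium = HEPES-based buffer, pH 7.5 | timing = compound-enzyme preincubation 20 min, reaction 120 min, detection 60 min, 25 °C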
IDE inh: inhibits human insulin-degrading enzyme in HEK cells; hit rate 0.41% among 320,000; inhibition, % at 5.59 µM; FAbetaB cleavage, fluorescence polarization; P14735;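 active = percent inhibition above the average of all tested compounds plus 3 SD, set per screening campaign, cut at about 16% in these data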;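 note: IDE supplied by intact live HEK cells; FP after avidin binding of uncleaved biotin substrate so inhibition keeps polarization high; 0% = DMSO wells and 100% = 60 µM reference IDE inhibitor Ii1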
ASAP1 inh: ASAP1 ArfGAP inhibition; ASAP1-stimulated ARF1 GTP hydrolysis, GDP FP detection; inhibition, % at 16.5 µM; hit rate 0.19% among 360,000; AID 624377; in the data active = inhibition above about 25%;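 note: 0% = vehicle with enzyme and substrate and 100% = no enzyme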
PREPL inhibitor: inhibits the human prolyl oligopeptidase-like enzyme | Q4J6C6 | recombinant PREPL, fluorescence polarization activity-based probe | inhibition, % at 5.96 µM | hit rate 0.68% among 320,000; in the data active = inhibition above about 43%;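 note: 0% = enzyme with DMSO and 100% = wells lacking enzyme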
Target sequence (Q4J6C6 whole entry, looked up): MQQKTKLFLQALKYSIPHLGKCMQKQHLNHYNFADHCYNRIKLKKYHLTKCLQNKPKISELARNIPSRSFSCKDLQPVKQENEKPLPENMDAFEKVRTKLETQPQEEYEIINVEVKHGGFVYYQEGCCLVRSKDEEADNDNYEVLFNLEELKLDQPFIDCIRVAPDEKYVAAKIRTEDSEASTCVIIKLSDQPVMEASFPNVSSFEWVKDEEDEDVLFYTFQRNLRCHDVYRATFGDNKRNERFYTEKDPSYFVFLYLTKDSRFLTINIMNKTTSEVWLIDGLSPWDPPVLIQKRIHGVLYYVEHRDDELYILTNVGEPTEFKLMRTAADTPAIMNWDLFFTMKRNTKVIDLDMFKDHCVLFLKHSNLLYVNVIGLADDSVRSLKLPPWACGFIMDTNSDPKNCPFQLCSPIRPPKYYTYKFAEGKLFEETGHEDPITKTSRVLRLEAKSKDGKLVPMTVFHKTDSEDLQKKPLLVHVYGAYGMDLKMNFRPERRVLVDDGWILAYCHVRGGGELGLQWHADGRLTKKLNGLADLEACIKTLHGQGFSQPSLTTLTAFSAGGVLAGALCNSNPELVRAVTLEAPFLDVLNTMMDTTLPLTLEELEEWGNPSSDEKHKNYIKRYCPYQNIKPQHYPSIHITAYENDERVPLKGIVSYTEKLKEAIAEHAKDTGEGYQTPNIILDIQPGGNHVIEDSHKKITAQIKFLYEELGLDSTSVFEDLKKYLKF
IDE cell inh cf: confirmation of human insulin-degrading enzyme inhibitors in cells. hit rate 51% among 1,200. shares compounds with IDE inh. inhibition, % at 5.59 µM. HEK cells, FAbetaB cleavage, fluorescence polarization;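 active = mean inhibition across triplicate wells above the cutoff set by the earlier primary insulin-degrading enzyme screen, cut at about 16% in these data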;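 note: 0% = DMSO wells and 100% = 60 µM reference IDE inhibitor Ii1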
HEK cytotox: counter-screen for IDE inhibitors: cytotoxicity in HEK cells. inhibition, % at 5.59 µM. HEK293 cytotoxicity, ATP luminescence. hit rate 28% among 1,200. shares compounds with IDE inh; in the data active = inhibition above about 22%;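 note: 0% = vehicle wells and 100% = reference cytotoxic drug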
ASAP1 GAP conf: ASAP1 inhibition confirmed. shares compounds with ASAP1 inh. ASAP1-stimulated Arf1 GTPase, GDP fluorescence polarization. inhibition, % at 16.5 µM. hit rate 37% among 620. AID 624431;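 active = mean inhibition over triplicates exceeds the hit threshold derived for the earlier primary screening run, cut at about 25% in these data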
ARFGAP1 inh conf: rat ARFGAP1 inhibition, confirmed | shares compounds with ARFGAP1 inhibitor | ARFGAP1-stimulated ARF1 GTP hydrolysis, GDP tracer FP | inhibition, % at 16.5 µM | hit rate 30% among 890 | AID 651608;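 active = average inhibition over triplicates above the hit cutoff set in the earlier primary screen, cut at about 25% in these data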;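 note: 0% = Arfgap1 plus ARF1-GTP with DMSO and 100% = wells lacking Arfgap1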
An asterisk follows results filed as active; · = no result given.

SMILES	IDE act	ARFGAP1 inhibitor	IDE inh	ASAP1 inh	PREPL inhibitor	others
COC(=O)C1C(c2ccc(Cl)cc2)CC2CCC1N2C (stereo unspecified)	·	-3	·	3	·
CCOC(=O)CC1=C(C(=O)OCC)C2(C(=O)N1CC(=O)OC)C(C#N)=C(N)Oc1ccccc12 (stereo unspecified)	-6	-4	5	-3	9
O=C(Cn1nc(-c2ccc(Cl)cc2)ccc1=O)N1CCC2(CC1)OCCO2	3	-3	6	-8	11
COCCCn1c(N)c(C(=O)Nc2sc3c(c2C(=O)OC)CCCC3)c2nc3ccccc3nc21	7	27*	2	29*	2	ASAP1 GAP conf=-3;ARFGAP1 inh conf=2
CC1CC(C)CN(C(=O)COC(=O)c2cn(C)c3ccccc23)C1 (stereo unspecified)	-1	42*	2	18	-6	ARFGAP1 inh conf=49*
CC(=O)NCC1=C(c2ccc(S(C)(=O)=O)cc2)C[C@@H]2CC[C@H]1N2CCOc1ccccc1	·	-2	·	-5	·
O=c1c2ccccc2nc(/C=C/c2ccccc2)n1-c1ccc(O)cc1	3	1	7	4	-11
O=C(C(=O)N1CCOCC1)c1cn(Cc2ccccc2)c2ccccc12	5	2	-2	1	43
CCc1c(C(=O)NN2C(=O)C3C4CCC(O4)C3C2=O)csc1C (stereo unspecified)	-1	-4	3	26*	-2	ASAP1 GAP conf=-1
COC(=O)C1C(c2ccc(I)cc2)CC2CCC1N2C (stereo unspecified)	·	11	·	26*	·	ASAP1 GAP conf=5
CC[N+](C)(CC)CCCCOc1ccc2c(c1)C(=O)c1cc(OCCCC[N+](C)(CC)CC)ccc1-2	0	26*	7	0	16	ARFGAP1 inh conf=14
CCCOc1ccc(C(C)=O)cc1Cc1c(O)[nH]c(=S)[nH]c1=O	-1	26*	1	2	7	ARFGAP1 inh conf=2
O=C1NC(=O)N(c2ccc3c(c2)OCO3)C(=O)/C1=C\c1ccc(N2CCCCC2)o1	-34	-1	19*	-4	-1	IDE cell inh cf=21*;HEK cytotox=14
NCCc1ccc(O)cc1	5	29*	6	4	-2	ARFGAP1 inh conf=2
O=C1NC(=O)N(Cc2ccc(F)cc2)C(=O)/C1=C\C=C\c1ccco1	-18	13	19*	17	19	IDE cell inh cf=9;HEK cytotox=12
O=c1c2ccccc2nc(/C=C/c2ccc(O)c(O)c2)n1-c1ccccc1	-128	8	170*	8	19	IDE cell inh cf=102*;HEK cytotox=21
Cc1ccccc1N1C(=O)NC(=O)/C(=C/c2ccc(N3CCOCC3)o2)C1=O	-11	2	27*	1	6	IDE cell inh cf=19*;HEK cytotox=3
CNC(=O)Oc1c(C)[nH]ccc1=O	·	-5	·	-7	·
C=CCn1c(O)c(/C=N/N2CCCCC2)c(=O)[nH]c1=O	5	2	1	-16	-7
COc1cc(/C=C/c2nc3ccccc3c(=O)n2-c2cccc(O)c2)ccc1O	-114	0	65*	3	16	IDE cell inh cf=153*;HEK cytotox=19
Cc1cc(N2CCNC[C@@H]2C)ccc1N1CCN[C@@H](C)C1	·	-8	·	-5	·
COc1ccccc1Oc1c(C)oc2cc(OC(=O)N(C)C)ccc2c1=O	3	27*	3	-11	11	ARFGAP1 inh conf=2
COc1cc(/C=C/c2nc3ccccc3c(=O)n2-c2ccccc2O)ccc1O	-61	-4	60*	1	15	IDE cell inh cf=128*;HEK cytotox=15
CCC(C)NC(=O)c1c(N)n(CCCOC)c2nc3ccccc3nc12 (stereo unspecified)	-1	-16	1	27*	9	ASAP1 GAP conf=15
CCOc1ccc(C(C)=O)cc1Cc1c(O)[nH]c(=S)[nH]c1=O	-5	6	·	20	·
SMILES	IDE act	ARFGAP1 inhibitor	IDE inh	ASAP1 inh	PREPL inhibitor	others
CC12Cc3cnoc3C=C1CCC1C2CCC2(C)C1CCC2(C)O (stereo unspecified)	-3	-8	·	0	·
COc1ccc2[nH]c3c(c2c1)CCNC3C (stereo unspecified)	1	3	-3	-3	13
O=C(NC1CC1)C1CSC(c2cccnc2)=N1 (stereo unspecified)	-3	5	0	-12	4
O=C1NC(=O)N(c2cccc(Br)c2)C(=O)/C1=C/c1ccsc1	1	-3	22*	6	4	IDE cell inh cf=6;HEK cytotox=5
CCC(=NCCO)c1c(O)n(C2CCCCC2)c(=O)[nH]c1=O	-3	5	3	-7	-2
COc1cccc(CN2CCCCC2c2cccnc2)c1 (stereo unspecified)	2	25*	6	-11	4	ARFGAP1 inh conf=2
COC(=O)C1=C(c2c(C)noc2C)C[C@@H]2CC[C@H]1N2C(=O)NC1CC1	0	3	-2	-7	3
COc1ccccc1-n1c(/C=C/c2ccc(O)cc2)nc2ccccc2c1=O	-81	9	90*	1	1	IDE cell inh cf=128*;HEK cytotox=13
CCOc1ccccc1N=C1SCCCN1C	-2	4	5	-5	12
O=Cc1cn(Cc2ccc(F)cc2)c2ccccc12	-2	15	-4	25*	1	ASAP1 GAP conf=2
COc1ccc(Oc2c(C)oc3cc(OC(=O)N(C)C)ccc3c2=O)cc1	3	2	0	0	13
O=C1C=C(N2CC2)c2ccccc2C1=O	·	-6	·	31*	·	ASAP1 GAP conf=-6
Cc1ccccc1N1C(=O)NC(=O)/C(=C\c2cc(Br)c(N3CCOCC3)o2)C1=O	-14	5	2	0	4
COc1ccc(CN2CCCCC2c2cccnc2)cc1C (stereo unspecified)	2	-2	2	2	2
COCCNC(=O)c1ccc(N2CC3CC(C2)c2cccc(=O)n2C3)c([N+](=O)[O-])c1 (stereo unspecified)	0	35*	-1	7	9	ARFGAP1 inh conf=3
O=C1NC(=O)N(c2ccc(Br)cc2)C(=O)/C1=C/c1ccsc1	-5	-8	-1	-8	0
O=C(CCc1ccccc1)N1Cc2cc(N3CCCCC3)ccc2-n2nncc2C1	·	25*	·	-10	·	ARFGAP1 inh conf=3

Assay outcomes deposited in PubChem by The Scripps Research Institute Molecular Screening Center.
